Source: ChEMBL document CHEMBL1140921, “Discovery of novel Myc-Max heterodimer disruptors with a three-dimensional pharmacophore model” (J Med Chem, 2009)
Calls of active or inactive are those of the source. No cut-off for these calls is given here.

How the values were obtained:
[1] = Inhibition of 6-His tagged recombinant c-Myc353-437 gene binding to Max(S) protein assessed as disruption of heterodimer formation by circular dichroism assay
Outline: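 Circular dichroism on equimolar c-Myc and Max (1.5 µM each), with helical content read as ellipticity at 222 nm. Compounds were screened at 200 µM (average of three independent trials), then titrated over a concentration range. The fitted Kcomp was multiplied by the independently determined c-Myc–Max dissociation constant to estimate affinity for c-Myc monomer. Triplicate.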

HL-60 = experiment: Cytotoxicity against human HL60 cells by MTS assay; assay type: functional, cell-based
Outline: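 HL60 cell growth dose-response profiles; IC50 calculated from the profile on day 5 after compound addition.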

[2] = Cytotoxicity against rat c-Myc knockout KO-HMG cells overexpressing HMGA1b by MTS assay; assay type: cell-based

Compound: O=C1NC(=S)S/C1=C\c1ccc(Cl)cc1
- IC50 [1]: 41 µM

Compound: O=C1NC(=S)S/C1=C\c1ccc(O)c(O)c1
- IC50 [1]: 23 µM

Compound: CCc1ccc(/C=C2\SC(=S)NC2=O)cc1
- IC50 (HL-60): 35 µM
- IC50 [1]: 49 µM

Compound: CCCCOC(=O)CCN1C(=O)/C(=C/c2ccc(CC)cc2)SC1=S
- IC50 [1]: 10 µM

Compound: CCc1ccc(OCC(=O)Nc2ccc(C)cc2Br)cc1
- IC50 (HL-60): 23 µM
- IC50 [2]: > 55 µM

Compound: CN(C)c1ccc(/C=C2\SC(=S)NC2=O)cc1
- Activity [1]: inactive

Compound: Cc1ccc(C)c(OCN2Cc3ccccc3C2C=O)c1 (stereo not drawn)
- IC50 (HL-60): 15 µM
- IC50 [2]: > 35 µM

Compound: CC(C)c1ccc(/C=C2\SC(=S)NC2=O)cc1
- IC50 [1]: 38 µM

Compound: CCCN1C(=O)/C(=C/c2ccc(CC)cc2)SC1=S
- IC50 [1]: 4.6 µM

Compound: O=C1NC(=S)S/C1=C\c1ccc(O)cc1
- Activity [1]: inactive
